This note sets out measurements from ChEMBL document CHEMBL1122147, “N,N'-Dialkyl-1,2-bis(hydroxyphenyl)ethylenediamines and N,N-dialkyl-4,5-bis(4-hydroxyphenyl)imidazolidines: syntheses and evaluation of their mammary tumor inhibiting activity” (1982).

Structures are written as SMILES. Activity calls are given as the source filed them. The rule behind the calls is not given here. Where only a bound is given, the exact number is not on record here.

Experiment [1] has as its target T1, Estrogen receptor (Mus musculus) (UniProt O08537+P19785). As to the kind of experiment: (§1) Binding affinity for murine Estrogen receptor; No affinity. The class given is protein assay.
The target of experiment [2] is T1, Estrogen receptor (Mus musculus). As to the kind of experiment: Binding affinity for murine Estrogen receptor. The class given is protein assay.
For experiment [3] the target is unchanged. The description is as §1. The class given is protein assay. This is another data set of the same source.
Experiment [4] deals with MCF7. As to the kind of experiment: Incorporation of [3H]thymidine into estrogen-responsive MCF-7 human breast tumor cells at 10e-8 M with hexestrol. It counts as functional. Summed up:
(§2)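 MCF-7 cells plated in medium with 10% FCS, switched next day to 5% dextran-charcoal-stripped calf serum, medium renewed every 72 h. At ~60% confluence compounds added in ethanol (0.1% final), 60 h incubation; 1 μCi [3H]thymidine per well for last 2 h. Acid (10% Cl3AcOH)-precipitable counts from sonicate, dpm/dish, mean of six dishes ± SD.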

Experiment [5] has as its system MCF7. Put plainly: Incorporation of [3H]thymidine into estrogen-responsive MCF-7 human breast tumor cells at 10e-8 M concentration with hexestrol; dpm/dish. It counts as functional. Summed up: as §2
Experiment [6] has as its target T1, Estrogen receptor (Mus musculus). As to the kind of experiment: In vitro inhibition of murine Estrogen receptor. Conditions: concentration not given here. Also on record: concentration or dose not given beside the values. It counts as protein assay.
The test system of experiment [7] is Rattus norvegicus. Put plainly: Inhibition of the DMBA-induced mammary carcinoma in 8 rats at 15 mg/kg dose; not significant. It counts as functional. Summed up: (§3)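 Established DMBA-induced mammary carcinoma, Sprague-Dawley rats; compound in arachis oil sc three times weekly (Mon, Wed, Fri). Starting tumor area above 140 mm² per animal; percent increase of tumor area after 28 days of therapy, mean values; significance by Wilcoxon-Mann-Whitney U test.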

Experiment [8] concerns Rattus norvegicus. Put plainly: Inhibition of the DMBA-induced mammary carcinoma in 11 rats at 25 mg/kg dose; not significant. The class given is functional. The gist of the method: as §3
For experiment [9], the system named is Rattus norvegicus. As to the kind of experiment: Inhibition of the DMBA-induced mammary carcinoma in 10 rats at 20 mg/kg dose. It counts as functional. Summed up:
as §3

The species entered for experiment [10] is Rattus norvegicus. Put plainly: Dehydrogenase activity in regressing DMBA-induced mammary tumor in rats. It counts as functional. The gist of the method: (§4)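 DMBA-induced rat mammary tumors, growing versus regressing, assayed for glucose-6-phosphate plus 6-phosphogluconate dehydrogenase and p-nitrophenylphosphatase activities (μM/mL); mean ± SD, growing vs regressing compared by Student's t test.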

The species entered for experiment [11] is Rattus norvegicus. As to the kind of experiment: Dehydrogenase activity in proliferating DMBA-induced mammary tumor in rats. The class given is functional. Summed up:
as §4

The species entered for experiment [12] is Rattus norvegicus. Put plainly: p-Nitrophenylphosphatase activity in proliferating DMBA-induced mammary tumor in rats. The class given is functional. Summed up:
as §4

The species entered for experiment [13] is Rattus norvegicus. Put plainly: p-Nitrophenylphosphatase activity in regressing DMBA-induced mammary tumor in rats; not significant. It counts as functional. Summed up: as §4
In experiment [14] the test system is MCF7. As to the kind of experiment: Incorporation of [3H]thymidine into estrogen-responsive MCF-7 human breast tumor cells at 10e-5 M; dpm/dish. The class given is functional. The gist of the method:
as §2

The test system of experiment [15] is MCF7. As to the kind of experiment: Incorporation of [3H]thymidine into estrogen-responsive MCF-7 human breast tumor cells at 10e-5 M. The class given is functional. The gist of the method:
as §2

Experiment [16] deals with MCF7. As to the kind of experiment: Incorporation of [3H]thymidine into estrogen-responsive MCF-7 human breast tumor cells at 10e-8 M with hexestrol; dpm/dish. The class given is functional. The gist of the method: as §2

T1 sequence (O08537 whole entry, looked up): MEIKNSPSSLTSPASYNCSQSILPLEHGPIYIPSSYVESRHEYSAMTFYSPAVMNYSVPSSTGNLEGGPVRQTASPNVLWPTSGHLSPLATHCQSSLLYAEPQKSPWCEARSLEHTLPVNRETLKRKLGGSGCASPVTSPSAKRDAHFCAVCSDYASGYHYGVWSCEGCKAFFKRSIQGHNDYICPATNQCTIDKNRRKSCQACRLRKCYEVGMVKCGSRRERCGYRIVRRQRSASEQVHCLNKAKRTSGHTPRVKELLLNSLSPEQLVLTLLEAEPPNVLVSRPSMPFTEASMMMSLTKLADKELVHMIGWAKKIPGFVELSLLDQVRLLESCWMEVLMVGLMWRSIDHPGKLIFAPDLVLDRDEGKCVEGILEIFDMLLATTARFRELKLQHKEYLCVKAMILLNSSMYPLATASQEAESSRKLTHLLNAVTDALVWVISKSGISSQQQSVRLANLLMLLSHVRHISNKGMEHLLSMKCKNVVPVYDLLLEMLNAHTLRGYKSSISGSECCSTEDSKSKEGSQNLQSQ
T1 sequence (P19785 whole entry, looked up): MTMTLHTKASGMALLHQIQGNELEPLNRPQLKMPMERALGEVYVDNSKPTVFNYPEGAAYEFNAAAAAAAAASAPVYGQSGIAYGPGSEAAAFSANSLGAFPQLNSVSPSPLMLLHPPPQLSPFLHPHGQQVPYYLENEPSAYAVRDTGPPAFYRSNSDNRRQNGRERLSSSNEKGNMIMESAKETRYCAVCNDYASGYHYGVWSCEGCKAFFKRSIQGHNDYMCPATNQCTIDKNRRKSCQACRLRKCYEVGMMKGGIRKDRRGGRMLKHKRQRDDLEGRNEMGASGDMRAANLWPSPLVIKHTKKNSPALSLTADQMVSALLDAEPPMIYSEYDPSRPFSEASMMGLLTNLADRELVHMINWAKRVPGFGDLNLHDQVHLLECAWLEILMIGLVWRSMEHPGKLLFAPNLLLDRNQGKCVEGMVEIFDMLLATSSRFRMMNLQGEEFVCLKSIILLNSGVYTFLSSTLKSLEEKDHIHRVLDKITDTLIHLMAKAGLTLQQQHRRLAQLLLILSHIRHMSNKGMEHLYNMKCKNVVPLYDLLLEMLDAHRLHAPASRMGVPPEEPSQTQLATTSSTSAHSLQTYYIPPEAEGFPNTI

As for `COc1ccc(C(NC(C)C)C(NC(C)C)c2ccc(OC)cc2)cc1` (stereo not given), in [1], the Ka result is “inactive”.
With `CCNC(c1ccc(OC)cc1)C(NCC)c1ccc(OC)cc1` (stereo not given), the Ka result in experiment [1] is “inactive”.
On to `CCCNC(c1ccc(O)cc1)C(NCCC)c1ccc(O)cc1` (stereo not given), for which the Ka in experiment [2] worked out at 1.1e+06 M⁻¹.
Take `CNC(c1ccc(O)cc1)C(NC)c1ccc(O)cc1` (stereo not given): the Ka entry in experiment [3] is “inactive”.
In turn, `CCCCCNC(c1ccc(O)cc1)C(NCCCCC)c1ccc(O)cc1` (stereo not given) displayed a Ka in experiment [2] of 2.2e+06 M⁻¹.
On to `CCCCCNC(c1ccc(OC)cc1)C(NCCCCC)c1ccc(OC)cc1` (stereo not given), for which, in [3], the Ka entry was “inactive”.
With `CC[C@H](c1ccc(O)cc1)[C@@H](CC)c1ccc(O)cc1` [HEXESTROL], the Activity with MCF7 [4] amounted to 120%; in the experiment on MCF7 [5] it was 16485.
`CCCCNC(c1ccc(O)cc1)C(NCCCC)c1ccc(O)cc1` (single isomer, unassigned; (+)) had a Ka in experiment [3] of 2.1e+07 M⁻¹.
For the molecule `CNC(c1ccc(OC)cc1)C(NC)c1ccc(OC)cc1` (stereo not given), in experiment [3], the Ka entry was “inactive”.
For orientation: inhibition means the percentage by which the read-out fell short of the control. Take `CCCCN1C(c2ccc(O)cc2)C(c2ccc(O)cc2)N(CCCC)C1c1ccccc1` (racemic): the inhibition in experiment [6] was determined as 39%.
On to `CCCNC(c1ccc(OC)cc1)C(NCCC)c1ccc(OC)cc1` (stereo not given), for which the Ka entry in experiment [1] is “inactive”.
In turn, `CCCCNC(c1ccc(O)cc1)C(NCCCC)c1ccc(O)cc1.Cl.Cl` (stereo not given) had an Increase in the experiment with Rattus norvegicus [7] of 475%.
In [3], `CCCCNC(c1ccc(O)cc1)C(NCCCC)c1ccc(O)cc1` (single isomer, unassigned; (-)) displayed a Ka of 700000 M⁻¹.
`CCCCCCNC(c1ccc(O)cc1)C(NCCCCCC)c1ccc(O)cc1.Cl.Cl` (stereo not given): the Increase in the experiment on Rattus norvegicus [8] came out at 132%. Also, in experiment [2], the Ka was 320000 M⁻¹.
In the case of `CC/C(=C(\c1ccccc1)c1ccc(OCCN(C)C)cc1)c1ccccc1` [TAMOXIFEN], the Activity with MCF7 [4] is 82%; with MCF7 [5] it was 11225.
Consider `CCCCNC(c1ccccc1O)C(NCCCC)c1ccccc1O` (stereo not given), for which the Ka result in experiment [2] was “inactive”.
For `CCCCNC(c1ccc(O)cc1)C(NCCCC)c1ccc(O)cc1` (racemic), the Ka in [2] was 3.6e+06 M⁻¹.
`CCCCNC(c1ccc(O)cc1)C(NCCCC)c1ccc(O)cc1.Cl.Cl` (single isomer, unassigned; (+)) displayed an Increase in the experiment on Rattus norvegicus [9] of 112%. In addition, the Activity worked out at 101.8 uM ml-1 in the experiment filed under Rattus norvegicus [10], 191.7 uM ml-1 in the experiment listed under Rattus norvegicus [11], 39.4 uM ml-1 in the experiment listed under Rattus norvegicus [12] and 48.4 uM ml-1 in the experiment listed under Rattus norvegicus [13].
`CCCCN1CN(CCCC)C(c2ccc(O)cc2)C1c1ccc(O)cc1` (racemic) [listing 1 of 2 here]: the inhibition in [6] was 70%.
Molecule `CCCCNC(c1ccc(O)cc1)C(NCCCC)c1ccc(O)cc1.Cl.Cl` (single isomer, unassigned; (-)) showed an Increase in the experiment on Rattus norvegicus [9] of 115%. For the same molecule, the Activity worked out at 121.3 uM ml-1 in the experiment listed under Rattus norvegicus [10], 183.3 uM ml-1 in the experiment filed under Rattus norvegicus [11], 42.8 uM ml-1 in the experiment filed under Rattus norvegicus [12] and 44.9 uM ml-1 in the experiment listed under Rattus norvegicus [13].
In experiment [6], `CCCCN1C(c2ccc(O)cc2)C(c2ccc(O)cc2)N(CCCC)C1c1ccc(O)cc1` (racemic) yielded an inhibition of 48%.
Take `CCCCCCNC(c1ccc(OC)cc1)C(NCCCCCC)c1ccc(OC)cc1` (stereo not given): the Ka entry in experiment [1] was “inactive”.
With `CCCCN1CN(CCCC)C(c2ccc(O)cc2)C1c1ccc(O)cc1` (single isomer, unassigned; (+)), in [6], the inhibition was 3%.
Regarding `CCCCN1CN(CCCC)C(c2ccc(O)cc2)C1c1ccc(O)cc1` (racemic) [listing 2 of 2 here], in the experiment on Rattus norvegicus [7], the Increase is on record as 105%.
Molecule `CCCN1CN(CCC)C(c2ccc(O)cc2)C1c1ccc(O)cc1` (racemic) returned an inhibition in experiment [6] of 66%.
For the molecule `CCCCNC(c1cccc(O)c1)C(NCCCC)c1cccc(O)c1` (stereo not given), the Ka in experiment [2] is less than 10000 M⁻¹.
For the molecule `CCNC(c1ccc(O)cc1)C(NCC)c1ccc(O)cc1` (stereo not given), in [2], the Ka is less than 10000 M⁻¹.
With `CCCCNC(c1ccc(O)cc1)C(NCCCC)c1ccc(O)cc1.Cl.Cl` (racemic), the Activity is reported as 10833 in the experiment on MCF7 [14], 79% in the experiment on MCF7 [15], 13942 with MCF7 [16] and 101% with MCF7 [4].
Turning to `CCCCN1CN(CCCC)C(c2ccc(O)cc2)C1c1ccc(O)cc1` (stereo in doubt; 7d), in [6], the inhibition is 0%.
Regarding `CCCCNC(c1cccc(OC)c1)C(NCCCC)c1cccc(OC)c1` (stereo not given), in [1], the Ka result is “inactive”.
Turning to `CCCCN1C(=S)N(CCCC)C(c2ccc(O)cc2)C1c1ccc(O)cc1` (racemic), in [6], the inhibition worked out at 75%.
Still for that read-out and setting: in the case of `CCCCN1CN(CCCC)C(c2ccc(O)cc2)C1c1ccc(O)cc1` (stereo in doubt; 7c) it was 75%.
In experiment [2], `CC(C)NC(c1ccc(O)cc1)C(NC(C)C)c1ccc(O)cc1` (stereo not given) returned a Ka of 140000 M⁻¹.
On to `CCCCNC(c1ccc(OC)cc1)C(NCCCC)c1ccc(OC)cc1` (stereo not given), for which the Ka entry in [1] and in experiment [3] was “inactive” throughout.
In the case of `CCCCNC(c1ccccc1OC)C(NCCCC)c1ccccc1OC` (stereo not given), the Ka entry in experiment [3] is “inactive”.
